From ChEMBL document CHEMBL1649291, “ADS-J1 inhibits human immunodeficiency virus type 1 entry by interacting with the gp41 pocket region and blocking fusion-active gp41 core formation” (Antimicrob Agents Chemother, 2009)
Values belong to the compound of their own block, whether it stands above or below them. Calls of active or inactive are those of the source. The calls are words filed in the database; no cut-off is given here. Peptide text beside a SMILES is read from it.

How the values were obtained:
[1] = system: Human immunodeficiency virus 1; assay: Binding affinity to IQ pocket of HIV1 3B gp41 at 1 uM after 30 mins by SPR assay
[2] = system: Human immunodeficiency virus 1; assay: Induction of alteration of preformed structural configuration of N36-C34 complex in HIV1 3B gp41 at 10 to 40 uM after 30 mins by spectroscopy
How it was run: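 Preformed-complex CD control: N36 and C34 incubated together 37°C 30 min, then compound or PBS added for a further 30 min at 37°C; final peptides 10 µM each, compound 40 µM, in PBS pH 7.2. Spectra at room temperature, blank-subtracted; helicity from 222 nm ellipticity versus −33,000 deg cm2 dmol−1.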

[3] = system: MT2; assay: Inhibition of HIV1 3B gp41-mediated cell-cell fusion between viral envelope expressing human virus-infected H9 cells to human MT2 cells at 10 uM by fluorescence assay; type: cell-based; conditions: Human immunodeficiency virus 1
How it was run: (§1)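 Dye-transfer fusion: calcein-AM-labeled H9/HIV-1 IIIB cells cocultured with MT-2 cells (1:5) at 37°C for 2 h; compound at 10 µM either present throughout, or preincubated with H9/HIV-1 IIIB or with MT-2 cells 37°C 30 min then removed by two washes before adding partner cells. Fused and unfused labeled cells counted by fluorescence microscopy; triplicates, mean ± SD.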

[4] = system: Human immunodeficiency virus 1; assay: Binding affinity to IQNI7 pocket of HIV1 3B gp41 at 1 uM after 30 mins by SPR assay
[5] = system: MT2; assay: Inhibition of HIV1 3B gp41-mediated cell-cell fusion between viral envelope expressing virus-infected human H9 cells to human MT2 cells at 10 uM treated before addition of human MT2 cells measured after drug washout by fluorescence assay; type: cell-based; conditions: Human immunodeficiency virus 1; how it was run: as §1
[6] = system: Human immunodeficiency virus 1; assay: Inhibition of preformed HIV1 3B gp41 fusion-active core formation at 40 to 100 uM after 30 mins by sandwich ELISA
[7] = system: Human immunodeficiency virus 1; assay: Inhibition of preformed HIV1 3B gp41 fusion-active core formation at 40 to 100 uM after 30 mins by N-PAGE
How it was run: (§2)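 Native PAGE: N36 incubated with compound or PBS (or, for the preformed case, N36 with C34) at 37°C 30 min before adding the third component; final peptides 40 µM, compounds 100 µM; further 30 min 37°C. Mixed 1:1 with native sample buffer, run on 18% Tris-glycine gels at 125 V, room temperature, 2 h; Coomassie staining.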

[8] = biological target: C-X-C chemokine receptor type 4 (Homo sapiens) (UniProt P61073); assay: Inhibition of MAb12G5 binding to CXCR4 in human CEM cells at 25 uM by ELISA; type: cell-based; conditions: CCRF-CEM
Sequence of C-X-C chemokine receptor type 4 (Homo sapiens) (P61073 whole entry): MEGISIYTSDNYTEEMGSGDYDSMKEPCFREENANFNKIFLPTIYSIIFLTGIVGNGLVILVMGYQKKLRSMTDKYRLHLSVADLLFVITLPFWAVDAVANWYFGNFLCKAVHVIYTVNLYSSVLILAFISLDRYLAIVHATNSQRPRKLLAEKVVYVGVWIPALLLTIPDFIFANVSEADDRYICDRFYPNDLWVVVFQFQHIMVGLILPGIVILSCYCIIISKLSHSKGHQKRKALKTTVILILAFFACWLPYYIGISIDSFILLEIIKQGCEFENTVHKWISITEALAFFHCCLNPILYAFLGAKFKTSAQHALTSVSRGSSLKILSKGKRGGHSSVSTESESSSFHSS

[9] = Inhibition of PIE7 binding to HIV1 3B gp41 after 30 mins by ELISA; set-up: species or system Human immunodeficiency virus 1
[10] = system: MT2; assay: Inhibition of HIV1 3B gp41-mediated cell-cell fusion between viral envelope expressing virus-infected human H9 cells to human MT2 cells at 10 uM measured after drug washout by fluorescence assay; type: cell-based; conditions: Human immunodeficiency virus 1; how it was run: as §1
[11] = system: Human immunodeficiency virus 1; assay: Binding affinity to HIV1 3B gp41 assessed as alteration of structural configuration of N36-C34 complex at 10 to 40 uM after 30 mins by spectroscopy
How it was run: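 CD spectroscopy in PBS pH 7.2: N36 preincubated with compound or PBS 37°C 30 min, then C34 added and incubated a further 30 min at 37°C; final peptides 10 µM each, compound 40 µM. Spectra at room temperature, 0.1-cm path, blank-subtracted; α-helix content from mean residue ellipticity at 222 nm relative to −33,000 deg cm2 dmol−1.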

[12] = system: MT2; assay: Inhibition of HIV1 3B gp41-mediated cell-cell fusion between viral envelope expressing virus-infected human H9 cells to human MT2 cells at 10 uM treated 30 mins before viral infection by fluorescence assay; type: cell-based; conditions: Human immunodeficiency virus 1
[13] = system: MT2; assay: Inhibition of to HIV1 3B gp120 binding to CD4-positive human MT2 cells at 10 ug/ml by ELISA; type: cell-based; conditions: Human immunodeficiency virus 1
[14] = system: Human immunodeficiency virus 1; assay: Antiviral activity against HIV1 3B infected in human MT2 cells assessed as inhibition of viral p24 antigen production at 5 uM after 1 hr by ELISA
[15] = system: Human immunodeficiency virus 1; assay: Inhibition of HIV1 3B gp41 fusion-active core formation after 30 mins by N-PAGE; how it was run: as §2
[16] = system: Human immunodeficiency virus 1; assay: Binding affinity to HIV1 3B gp41 assessed as effect on N36K574D-C34D632K complex formation at 40 to 100 uM after 30 mins by N-PAGE
[17] = system: Human immunodeficiency virus 1; assay: (§3) Inhibition of HIV1 3B gp41 fusion-active core formation after 30 mins by sandwich ELISA
How it was run: (§4)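 After 30 min at 37°C, mixtures added to wells coated with anti-6-HB rabbit IgG (10 µg/ml); detected with MAb NC-1, biotin anti-mouse IgG, SA-HRP, TMB at A450. Triplicates; percent inhibition calculated.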

[18] = as §3; set-up: species or system Human immunodeficiency virus 1; how it was run: as §4
[19] = system: Human immunodeficiency virus 1; conditions: 3B, 1 uM
[20] = system: Human immunodeficiency virus 1; conditions: 3B, 1 uM; remark: listed apart in the source
[21] = system: Human immunodeficiency virus 1; assay: Antiviral activity against HIV1 3B infected in human MT2 cells assessed as inhibition of viral p24 antigen production at 5 uM after 8 hrs by ELISA

Structure (SMILES): N=C(N)NCCC[C@H](NC(=O)[C@H](CS)NC(=O)[C@H](CCCCN)NC(=O)[C@H](CCCNC(=N)N)NC(=O)[C@H](Cc1ccc(O)cc1)NC(=O)[C@H](CS)NC(=O)[C@H](Cc1ccc(O)cc1)NC(=O)CNC(=O)[C@H](CCCCN)NC(=O)[C@H](Cc1ccc(O)cc1)NC(=O)[C@H](CS)NC(=O)[C@H](CCCCN)NC(=O)[C@H](CCCNC(=N)N)NC(=O)[C@H](Cc1ccc(O)cc1)NC(=O)[C@H](CS)NC(=O)[C@H](Cc1c[nH]c2ccccc12)NC(=O)[C@H](CCCNC(=N)N)NC(=O)[C@@H](N)CCCNC(=N)N)C(=O)O (H-RRWCYRKCYKGYCYRKCR-OH)
inhibition [8]: Active

Structure (SMILES): CN1C(=O)[C@@H](c2cc(Cl)c(O)c(Cl)c2)NC(=O)[C@@H]2NC(=O)[C@@H](c3cc(Cl)c(O)c(Cl)c3)NC(=O)[C@H](NC(=O)C(=O)c3cc(Cl)c(O)c(Cl)c3)Cc3c[nH]c4c(cccc34)-c3cc2cc(c3O)Oc2ccc(cc2)C[C@H]1C(=O)N[C@@H](C(=O)O)c1ccc(O)cc1
inhibition [13]: Active

Structure (SMILES): Cc1cn([C@H]2C[C@H](N=[N+]=[N-])[C@@H](CO)O2)c(=O)[nH]c1=O
inhibition [21]: inactive

Continued, in another order:

Activity [1]: inactive
Structure (SMILES): CC[C@H](C)[C@H](NC(=O)[C@H](CCC(=O)O)NC(=O)[C@H](CC(N)=O)NC(=O)[C@H](CCC(=O)O)NC(=O)[C@@H](NC(=O)[C@H](CCCCN)NC(=O)[C@H](CCCCN)NC(=O)[C@H](CCC(N)=O)NC(=O)[C@H](CCCCN)NC(=O)[C@H](CO)NC(=O)[C@H](CCC(=O)O)NC(=O)[C@@H](NC(=O)[C@H](CCC(=O)O)NC(=O)[C@H](CCC(=O)O)NC(=O)[C@@H](NC(=O)[C@H](CCCCN)NC(=O)[C@H](CC(=O)O)NC(=O)[C@H](CCC(=O)O)NC(=O)[C@@H](NC(=O)[C@H](CCC(N)=O)NC(=O)[C@H](CCCCN)NC(=O)[C@H](CCSC)NC(=O)[C@@H](N)CCCNC(=N)N)[C@@H](C)CC)[C@@H](C)CC)[C@@H](C)CC)[C@@H](C)CC)C(=O)N[C@@H](C)C(=O)N[C@@H](CCCNC(=N)N)C(=O)N[C@H](C(=O)N[C@@H](CCCCN)C(=O)N[C@@H](CCCCN)C(=O)O)[C@@H](C)CC

Activity [2]: inactive
Activity [4]: Active
inhibition [6]: inactive
inhibition [7]: inactive
inhibition [8]: 18%
IC50 [9]: 680 nM
Activity [11]: Active
inhibition [15]: Dose-dependent effect
Activity [16]: inactive
inhibition [17]: Dose-dependent effect
IC50 [18]: 3360 nM
Structure (SMILES): COc1ccc(S(=O)(=O)O)cc1/N=N/c1c(S(=O)(=O)O)cc2cc(Nc3nc(Nc4ccccc4)nc(Nc4cc(C)c(/N=N/c5cc(S(=O)(=O)O)cc6cc(S(=O)(=O)O)cc(O)c56)cc4OC)n3)ccc2c1O
inhibition [3]: Active
inhibition [5]: 80%
inhibition [10]: 50%
inhibition [12]: inactive
inhibition [13]: inactive
inhibition [14]: Active

inhibition [19]: inactive
inhibition [20]: Active
Activity [4]: inactive
Structure (SMILES): c1cc(CN2CCCNCCNCCCNCC2)ccc1CN1CCCNCCNCCCNCC1
